In ChEMBL document CHEMBL1145071, “Oxindole-based compounds are selective inhibitors of Plasmodium falciparum cyclin dependent protein kinases” (J Med Chem, 2003):
pIC50: −log10 of the molar value.

Each molecule was assayed against T1, Protein kinase Pfmrk (Plasmodium falciparum, UniProt P90584) (assay: Inhibitory activity against Plasmodium falciparum cyclin dependent protein kinase, Pfmrk).
T1 sequence (P90584 whole entry): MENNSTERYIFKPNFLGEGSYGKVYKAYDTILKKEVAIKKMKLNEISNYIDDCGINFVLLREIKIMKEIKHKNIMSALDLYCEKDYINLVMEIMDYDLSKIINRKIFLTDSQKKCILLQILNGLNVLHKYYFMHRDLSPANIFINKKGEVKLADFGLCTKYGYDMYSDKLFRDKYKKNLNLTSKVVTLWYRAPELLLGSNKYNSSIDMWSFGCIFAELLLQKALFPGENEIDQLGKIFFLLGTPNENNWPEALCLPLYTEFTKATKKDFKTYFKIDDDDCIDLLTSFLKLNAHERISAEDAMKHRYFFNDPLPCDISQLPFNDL

Row | SMILES | pIC50
1 | COC(=O)[C@@]1(Cc2ccc(O)c(CC=C(C)C)c2)OC(=O)C(O)=C1c1ccc(O)cc1 [BUTYROLACTONE I] | 4.03
2 | Cn1cnc2c(NCc3ccccc3)nc(NCCO)nc21 [OLOMOUCINE] | < 3.00
3 | O=C1NC(=S)S/C1=C1\C(=O)Nc2ccc(F)cc21 | < 4.72
4 | O=Nc1c(-c2c(O)[nH]c3ccccc23)[nH]c2ccccc12 [INDIRUBIN-3-MONOXIME] | 4.52
5 | COc1ccc2c(c1)/C(=C1/SC(=S)NC1=O)C(=O)N2 | 4.77
6 | C/N=C/c1c(O)[nH]c2ccccc12 | < 4.24
7 | O=C1Cc2c([nH]c3ccc(Br)cc23)-c2ccccc2N1 [KENPAULLONE] | 4.82
8 | CC[C@H](CO)Nc1nc(NCc2ccccc2)c2ncn(C(C)C)c2n1 [SELICICLIB] | < 3.00
9 | CN[C@@H]1C[C@H]2O[C@@](C)([C@@H]1OC)n1c3ccccc3c3c4c(c5c6ccccc6n2c5c31)C(=O)NC4 (single isomer, unassigned) [STAUROSPORINE] | 5.40
10 | O=C1Nc2ccccc2/C1=C\c1ccc(C(F)(F)F)cc1 | 5.37
11 | CC(C)[C@H](CO)Nc1nc(Nc2cccc(Cl)c2)c2ncn(C(C)C)c2n1 [PURVALANOLA] | 4.59
12 | COc1cc2ncnc(Nc3cccc(O)c3)c2cc1OC | 3.77
13 | O=C1Cc2c([nH]c3ccc([N+](=O)[O-])cc23)-c2ccccc2N1 [ALSTERPAULLONE] | 4.29
14 | O=C1Nc2ccccc2/C1=C\C1CCCCN1 (configuration not stated) | < 4.68
15 | CCOC(=O)/C(C#N)=C1/C(=O)Nc2ccccc21 | 4.38
16 | N#C/C(C(N)=O)=C1\C(=O)Nc2ccccc21 | 4.62

Continued, values first:

Row | pIC50 | SMILES
17 | 5.40 | O=C1Nc2ccccc2/C1=C\C(=O)c1ccccc1
18 | 5.85 | O=C1Nc2ccc(Br)cc2/C1=C\C(=O)c1ccc(F)cc1
19 | 5.46 | O=C1Nc2ccccc2/C1=C/C(=O)c1ccc(Br)cc1
20 | < 4.36 | CC(C)(C)C(=O)/C=C1/C(=O)Nc2ccccc21
21 | < 4.38 | O=C1Nc2ccccc2/C1=C\c1ccc(O)cc1
22 | 5.54 | Cc1ccc(C(=O)/C=C2/C(=O)Nc3ccc(Br)cc32)cc1
23 | < 4.43 | O=C1Nc2ccccc2/C1=C\c1ccc(Cl)cc1
24 | < 4.43 | CC(=O)/C=C1/C(=O)Nc2ccccc21
25 | 5.51 | O=C1Nc2ccc(Br)cc2/C1=C/C(=O)c1ccccc1
26 | 4.77 | O=C1Nc2ccccc2/C1=C\c1c(Cl)cccc1Cl

What follows are molecules tested on Plasmodium falciparum (assay: Inhibitory activity against Plasmodium falciparum D6).
Assay type: functional, organism-based
Procedure, shortened: (§1)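 Cultured D6 (chloroquine-sensitive) and W2 (chloroquine-resistant) clones in A+ red cells, 6% hematocrit, 10% human serum, 90% N2/5% O2/5% CO2. Cultures at 3% parasitemia with at least 70% rings placed in drug-precoated wells for 24 h. [3H]-hypoxanthine then added for a further 18 h; uptake counted after harvest. IC50 from four-parameter nonlinear regression.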

Row | SMILES | pIC50
27 | COC(=O)[C@@]1(Cc2ccc(O)c(CC=C(C)C)c2)OC(=O)C(O)=C1c1ccc(O)cc1 [BUTYROLACTONE I] | 4.93
28 | Cn1cnc2c(NCc3ccccc3)nc(NCCO)nc21 [OLOMOUCINE] | 5.57
29 | O=Nc1c(-c2c(O)[nH]c3ccccc23)[nH]c2ccccc12 [INDIRUBIN-3-MONOXIME] | 6.22
30 | O=C1Cc2c([nH]c3ccc(Br)cc23)-c2ccccc2N1 [KENPAULLONE] | 5.42
31 | CC[C@H](CO)Nc1nc(NCc2ccccc2)c2ncn(C(C)C)c2n1 [SELICICLIB] | 4.48
32 | CN[C@@H]1C[C@H]2O[C@@](C)([C@@H]1OC)n1c3ccccc3c3c4c(c5c6ccccc6n2c5c31)C(=O)NC4 (single isomer, unassigned) [STAUROSPORINE] | 6.72
33 | CC(C)[C@H](CO)Nc1nc(Nc2cccc(Cl)c2)c2ncn(C(C)C)c2n1 [PURVALANOLA] | 5.59
34 | O=C1Cc2c([nH]c3ccc([N+](=O)[O-])cc23)-c2ccccc2N1 [ALSTERPAULLONE] | 5.37

Other lines, results leading:

Row | pIC50 | SMILES
35 | < 4.70 | O=C1Nc2ccccc2/C1=C\C(=O)c1ccccc1
36 | < 4.84 | O=C1Nc2ccc(Br)cc2/C1=C\C(=O)c1ccc(F)cc1
37 | < 4.82 | O=C1Nc2ccccc2/C1=C/C(=O)c1ccc(Br)cc1
38 | < 4.84 | Cc1ccc(C(=O)/C=C2/C(=O)Nc3ccc(Br)cc32)cc1
39 | < 4.82 | O=C1Nc2ccc(Br)cc2/C1=C/C(=O)c1ccccc1

These molecules were tested on Plasmodium falciparum (assay: Inhibitory activity against Plasmodium falciparum W2).
Assay type: functional, organism-based
Procedure, shortened: as §1

Row | SMILES | pIC50
40 | COC(=O)[C@@]1(Cc2ccc(O)c(CC=C(C)C)c2)OC(=O)C(O)=C1c1ccc(O)cc1 [BUTYROLACTONE I] | 4.93
41 | Cn1cnc2c(NCc3ccccc3)nc(NCCO)nc21 [OLOMOUCINE] | 5.10
42 | O=Nc1c(-c2c(O)[nH]c3ccccc23)[nH]c2ccccc12 [INDIRUBIN-3-MONOXIME] | 5.96
43 | O=C1Cc2c([nH]c3ccc(Br)cc23)-c2ccccc2N1 [KENPAULLONE] | 5.42
44 | CC[C@H](CO)Nc1nc(NCc2ccccc2)c2ncn(C(C)C)c2n1 [SELICICLIB] | 4.55
45 | CN[C@@H]1C[C@H]2O[C@@](C)([C@@H]1OC)n1c3ccccc3c3c4c(c5c6ccccc6n2c5c31)C(=O)NC4 (single isomer, unassigned) [STAUROSPORINE] | 6.82
46 | CC(C)[C@H](CO)Nc1nc(Nc2cccc(Cl)c2)c2ncn(C(C)C)c2n1 [PURVALANOLA] | 5.04
47 | O=C1Cc2c([nH]c3ccc([N+](=O)[O-])cc23)-c2ccccc2N1 [ALSTERPAULLONE] | 5.37

Further lines, results first:

Row | pIC50 | SMILES
48 | < 4.70 | O=C1Nc2ccccc2/C1=C\C(=O)c1ccccc1
49 | < 4.84 | O=C1Nc2ccc(Br)cc2/C1=C\C(=O)c1ccc(F)cc1
50 | < 4.82 | O=C1Nc2ccccc2/C1=C/C(=O)c1ccc(Br)cc1
51 | < 4.84 | Cc1ccc(C(=O)/C=C2/C(=O)Nc3ccc(Br)cc32)cc1
52 | < 4.82 | O=C1Nc2ccc(Br)cc2/C1=C/C(=O)c1ccccc1

What follows are molecules tested against Cyclin-dependent kinase 1/cyclin B (Homo sapiens, UniProt P06493) (assay: Inhibition of human Cyclin-dependent kinase 1 cyclin B).
Assay type: protein-complex assay

Row | pIC50 | SMILES
53 | < 4.80 | O=C1Nc2ccccc2/C1=C\C(=O)c1ccccc1
54 | 4.54 | O=C1Nc2ccc(Br)cc2/C1=C\C(=O)c1ccc(F)cc1
55 | 4.92 | O=C1Nc2ccccc2/C1=C/C(=O)c1ccc(Br)cc1
56 | 4.54 | Cc1ccc(C(=O)/C=C2/C(=O)Nc3ccc(Br)cc32)cc1
57 | 4.52 | O=C1Nc2ccc(Br)cc2/C1=C/C(=O)c1ccccc1

The molecules below were run against PFPK5(P.falciparum) (Plasmodium falciparum, UniProt P61075) (assay: Inhibition of Plasmodium falciparum cyclin dependent protein kinase, PfPK5).
Sequence of PFPK5(P.falciparum) (P61075 whole entry, looked up): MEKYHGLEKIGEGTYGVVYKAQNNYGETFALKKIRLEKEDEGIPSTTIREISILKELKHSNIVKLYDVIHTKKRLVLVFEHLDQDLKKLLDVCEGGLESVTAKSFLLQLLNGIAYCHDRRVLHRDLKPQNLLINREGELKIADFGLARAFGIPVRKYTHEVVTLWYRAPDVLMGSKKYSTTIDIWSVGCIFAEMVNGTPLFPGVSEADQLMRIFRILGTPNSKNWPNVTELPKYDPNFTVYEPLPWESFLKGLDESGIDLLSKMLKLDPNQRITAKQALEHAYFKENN

Row | pIC50 | SMILES
58 | 3.82 | O=C1Nc2ccccc2/C1=C\C(=O)c1ccccc1
59 | 3.72 | O=C1Nc2ccc(Br)cc2/C1=C\C(=O)c1ccc(F)cc1
60 | 3.89 | O=C1Nc2ccccc2/C1=C/C(=O)c1ccc(Br)cc1
61 | 3.92 | Cc1ccc(C(=O)/C=C2/C(=O)Nc3ccc(Br)cc32)cc1
62 | 3.92 | O=C1Nc2ccc(Br)cc2/C1=C/C(=O)c1ccccc1
